Measured values from ChEMBL document CHEMBL1147762, “A new chemical tool for exploring the physiological function of the PDE2 isozyme” (Bioorg Med Chem Lett, 2006).
In brackets after ≈: the same amount, converted by molar mass.

Assays:
[1] = Activity against GABA uptake at 10 uM
In short: (§1)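 Single-concentration screen within a panel of 54 receptors and ion channels, measuring binding or interaction at each target.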

[2] = biological target: 5-hydroxytryptamine receptor 2A (Homo sapiens) (UniProt P28223); assay: Percentage binding to serotonin 5HT2A at 10 uM
[3] = biological target: Glycogen synthase kinase-3 beta (Homo sapiens) (UniProt P49841); assay: Inhibition of GSK3-beta at 10 uM
[4] = Percentage binding to GABA at 10 uM; in short: as §1
[5] = biological target: High affinity cAMP-specific and IBMX-insensitive 3',5'-cyclic phosphodiesterase 8B (Homo sapiens, UniProt O95263); assay: Inhibitory activity against PDE8B by scintillation proximity assay
In short: (§2)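 Scintillation proximity assay for phosphodiesterase inhibition. Enzyme is used at a concentration within the linear range, and its KM was measured. Final substrate concentration is 1 µM, below one-third of KM, so IC50 approximates Ki. Results are means of n experiments with standard deviation.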

[6] = biological target: Muscarinic acetylcholine receptor M2 (Homo sapiens) (UniProt P08172); assay: Percentage binding to muscarinic M2 at 10 uM
[7] = biological target: Muscarinic acetylcholine receptor M4 (Homo sapiens) (UniProt P08173); assay: Percentage binding to muscarinic M4 at 10 uM
[8] = biological target: D(2) dopamine receptor (Homo sapiens) (UniProt P14416); assay: Percentage binding to dopamine D2 at 10 uM
[9] = biological target: Ribosomal protein S6 kinase alpha-5 (Homo sapiens) (UniProt O75582); assay: Inhibition of MSK1 at 10 uM
[10] = biological target: Adenosine receptor A2a (Homo sapiens) (UniProt P29274); assay: Percentage binding to adenosine A2a receptor at 10 uM
[11] = biological target: cGMP-dependent 3',5'-cyclic phosphodiesterase (Homo sapiens, UniProt O00408); assay: Inhibitory activity against PDE2 by scintillation proximity assay
In short: (§3)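 Phosphodiesterase inhibition run as a scintillation proximity assay, with enzyme at a concentration in the linear range. Final substrate was 1 µM, below one-third of the enzyme K_M, so that IC50 approximates Ki. Values are means of n experiments with standard deviation.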

[12] = biological target: Glutamate receptor ionotropic AMPA (Homo sapiens) (UniProt P48058+P42263+P42262+P42261); assay: Percentage binding to AMPA at 10 uM; type: protein-complex assay
[13] = Apical cell permeability in parental MDCK cells
[14] = biological target: Cyclin-dependent kinase 2 (Homo sapiens) (UniProt P24941); assay: Inhibition of CDK2 at 10 uM
[15] = biological target: Dual 3',5'-cyclic-AMP and -GMP phosphodiesterase 11A (Homo sapiens, UniProt Q9HCR9); assay: Inhibitory activity against PDE11 by scintillation proximity assay
In short: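 Phosphodiesterase inhibition run as a scintillation proximity assay, with enzyme at a concentration in the linear range. Values are means of n experiments with standard deviation.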

[16] = biological target: Serine/threonine-protein kinase Nek2 (Homo sapiens) (UniProt P51955); assay: Inhibition of NEK2 at 10 uM
Chain of Serine/threonine-protein kinase Nek2 (Homo sapiens) (P51955 whole entry): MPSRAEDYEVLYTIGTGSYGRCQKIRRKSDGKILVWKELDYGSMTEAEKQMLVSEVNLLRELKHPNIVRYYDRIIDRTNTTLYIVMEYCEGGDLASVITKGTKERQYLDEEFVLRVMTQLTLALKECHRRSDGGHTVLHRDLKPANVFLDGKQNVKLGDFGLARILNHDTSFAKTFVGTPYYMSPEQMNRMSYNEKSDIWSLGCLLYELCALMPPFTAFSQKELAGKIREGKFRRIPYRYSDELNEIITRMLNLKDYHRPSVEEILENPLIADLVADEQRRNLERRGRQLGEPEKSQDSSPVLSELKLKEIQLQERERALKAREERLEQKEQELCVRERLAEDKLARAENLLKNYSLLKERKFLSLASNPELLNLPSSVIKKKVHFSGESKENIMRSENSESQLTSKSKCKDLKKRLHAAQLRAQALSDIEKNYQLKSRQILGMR

[17] = biological target: Type-2 angiotensin II receptor (Homo sapiens) (UniProt P50052); assay: Percentage binding to angiotensin II type 2 receptor at 10 uM
[18] = biological target: Vasopressin V2 receptor (Homo sapiens) (UniProt P30518); assay: Percentage binding to vasopressin V2 at 10 uM
[19] = biological target: Tyrosine-protein kinase CSK (Homo sapiens) (UniProt P41240); assay: Inhibition of CSK at 10 uM
[20] = biological target: Cyclooxygenase (Homo sapiens) (UniProt P35354+P23219); assay: Inhibition of COX at 10 uM; type: protein assay
[21] = biological target: Mitogen-activated protein kinase 12 (Homo sapiens) (UniProt P53778); assay: Inhibition of SAPK3 at 10 uM
[22] = biological target: Adenosine receptor A1 (Homo sapiens) (UniProt P30542); assay: Percentage binding to adenosine A1 receptor at 10 uM
[23] = biological target: Mitogen-activated protein kinase 8 (Homo sapiens) (UniProt P45983); assay: Inhibition of JNK1a1 at 10 uM
[24] = biological target: 3',5'-cyclic-AMP phosphodiesterase 4C (Homo sapiens, UniProt Q08493); assay: Inhibitory activity against PDE4C by scintillation proximity assay; in short: as §2
[25] = biological target: Voltage-dependent N-type calcium channel subunit alpha-1B (Homo sapiens) (UniProt Q00975); assay: Percentage binding to Ca2+ channel N at 10 uM
Chain of Voltage-dependent N-type calcium channel subunit alpha-1B (Homo sapiens) (Q00975 whole entry, looked up): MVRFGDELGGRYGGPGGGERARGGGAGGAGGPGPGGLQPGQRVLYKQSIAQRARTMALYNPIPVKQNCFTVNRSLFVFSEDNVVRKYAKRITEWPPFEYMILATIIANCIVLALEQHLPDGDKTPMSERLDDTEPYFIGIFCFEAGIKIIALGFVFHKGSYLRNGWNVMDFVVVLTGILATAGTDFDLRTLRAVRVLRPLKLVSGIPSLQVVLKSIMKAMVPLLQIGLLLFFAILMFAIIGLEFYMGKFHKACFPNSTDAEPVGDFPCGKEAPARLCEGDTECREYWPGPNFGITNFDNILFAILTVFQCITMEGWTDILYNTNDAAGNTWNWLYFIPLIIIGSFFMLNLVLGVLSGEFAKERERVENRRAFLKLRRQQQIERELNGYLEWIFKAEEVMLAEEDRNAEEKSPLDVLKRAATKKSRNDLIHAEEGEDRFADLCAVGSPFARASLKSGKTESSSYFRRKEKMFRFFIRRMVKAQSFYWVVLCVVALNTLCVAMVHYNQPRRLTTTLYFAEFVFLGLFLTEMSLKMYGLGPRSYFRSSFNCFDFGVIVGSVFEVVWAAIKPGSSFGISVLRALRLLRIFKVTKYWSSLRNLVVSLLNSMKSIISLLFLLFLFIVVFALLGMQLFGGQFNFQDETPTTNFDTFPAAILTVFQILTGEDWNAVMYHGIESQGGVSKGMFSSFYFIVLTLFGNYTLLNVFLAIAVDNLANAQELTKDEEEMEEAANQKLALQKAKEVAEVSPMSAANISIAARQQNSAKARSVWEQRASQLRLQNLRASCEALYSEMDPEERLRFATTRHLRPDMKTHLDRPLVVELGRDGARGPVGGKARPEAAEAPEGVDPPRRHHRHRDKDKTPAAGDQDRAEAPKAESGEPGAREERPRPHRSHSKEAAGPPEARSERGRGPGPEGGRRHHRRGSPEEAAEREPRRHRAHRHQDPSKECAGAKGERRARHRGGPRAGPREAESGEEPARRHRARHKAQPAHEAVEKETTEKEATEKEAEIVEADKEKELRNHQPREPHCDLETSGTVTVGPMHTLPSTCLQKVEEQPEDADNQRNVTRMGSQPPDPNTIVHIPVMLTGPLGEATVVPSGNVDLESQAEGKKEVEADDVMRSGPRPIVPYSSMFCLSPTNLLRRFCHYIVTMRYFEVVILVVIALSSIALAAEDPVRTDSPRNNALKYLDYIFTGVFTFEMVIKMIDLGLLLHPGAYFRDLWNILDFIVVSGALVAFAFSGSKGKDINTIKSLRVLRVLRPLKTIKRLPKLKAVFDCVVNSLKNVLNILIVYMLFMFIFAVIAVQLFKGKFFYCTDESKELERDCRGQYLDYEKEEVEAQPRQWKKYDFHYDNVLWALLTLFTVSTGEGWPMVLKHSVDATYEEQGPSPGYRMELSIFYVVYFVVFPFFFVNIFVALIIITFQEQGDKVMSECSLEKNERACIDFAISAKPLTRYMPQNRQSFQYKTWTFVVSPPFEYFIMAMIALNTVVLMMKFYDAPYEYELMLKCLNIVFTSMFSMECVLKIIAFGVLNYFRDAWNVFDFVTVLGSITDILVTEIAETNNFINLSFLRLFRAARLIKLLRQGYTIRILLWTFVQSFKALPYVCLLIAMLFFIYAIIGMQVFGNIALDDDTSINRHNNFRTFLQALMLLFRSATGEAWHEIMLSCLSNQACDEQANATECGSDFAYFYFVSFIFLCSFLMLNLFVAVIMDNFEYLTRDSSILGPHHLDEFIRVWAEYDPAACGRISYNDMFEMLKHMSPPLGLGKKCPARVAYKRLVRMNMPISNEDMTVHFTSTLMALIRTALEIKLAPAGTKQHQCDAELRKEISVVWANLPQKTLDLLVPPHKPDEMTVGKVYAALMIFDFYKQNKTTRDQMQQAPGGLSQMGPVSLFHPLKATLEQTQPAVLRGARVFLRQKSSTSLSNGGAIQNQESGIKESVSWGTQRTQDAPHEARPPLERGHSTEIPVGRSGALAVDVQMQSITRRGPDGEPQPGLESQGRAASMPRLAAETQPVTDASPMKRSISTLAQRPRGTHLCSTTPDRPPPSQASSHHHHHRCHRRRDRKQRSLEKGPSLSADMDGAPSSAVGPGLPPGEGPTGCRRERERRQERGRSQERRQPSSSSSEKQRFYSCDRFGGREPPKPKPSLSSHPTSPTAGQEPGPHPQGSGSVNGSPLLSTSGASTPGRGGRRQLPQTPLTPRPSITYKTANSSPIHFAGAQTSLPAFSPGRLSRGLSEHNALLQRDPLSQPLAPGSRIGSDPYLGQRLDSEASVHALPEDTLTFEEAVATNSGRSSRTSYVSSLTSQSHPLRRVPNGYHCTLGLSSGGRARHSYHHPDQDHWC

[26] = biological target: Ribosomal protein S6 kinase alpha-1 (Homo sapiens) (UniProt Q15418); assay: Inhibition of RSK1 at 10 uM
[27] = biological target: Kappa-type opioid receptor (Homo sapiens) (UniProt P41145); assay: Percentage binding to opioid kappa at 10 uM
Chain of Kappa-type opioid receptor (Homo sapiens) (P41145 whole entry): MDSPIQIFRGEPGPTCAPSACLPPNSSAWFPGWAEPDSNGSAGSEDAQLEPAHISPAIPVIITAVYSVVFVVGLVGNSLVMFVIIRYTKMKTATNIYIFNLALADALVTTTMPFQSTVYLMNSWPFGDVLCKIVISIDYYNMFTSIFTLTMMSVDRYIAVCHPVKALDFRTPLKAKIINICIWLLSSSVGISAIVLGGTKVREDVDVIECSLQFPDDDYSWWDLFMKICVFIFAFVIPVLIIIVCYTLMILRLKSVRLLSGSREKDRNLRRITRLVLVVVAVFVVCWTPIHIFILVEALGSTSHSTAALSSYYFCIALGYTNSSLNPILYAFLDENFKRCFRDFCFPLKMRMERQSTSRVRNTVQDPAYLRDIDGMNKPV

[28] = system: P-glycoprotein (human); assay: Basolateral cell permeability in MDCK with MDR transfectant overexpressing human p-glycoprotein; type: ADME, cell-based; details: MDCK-MDR1
[29] = biological target: D(4) dopamine receptor (Homo sapiens) (UniProt P21917); assay: Percentage binding to dopamine D4 at 10 uM
Chain of D(4) dopamine receptor (Homo sapiens) (P21917 whole entry): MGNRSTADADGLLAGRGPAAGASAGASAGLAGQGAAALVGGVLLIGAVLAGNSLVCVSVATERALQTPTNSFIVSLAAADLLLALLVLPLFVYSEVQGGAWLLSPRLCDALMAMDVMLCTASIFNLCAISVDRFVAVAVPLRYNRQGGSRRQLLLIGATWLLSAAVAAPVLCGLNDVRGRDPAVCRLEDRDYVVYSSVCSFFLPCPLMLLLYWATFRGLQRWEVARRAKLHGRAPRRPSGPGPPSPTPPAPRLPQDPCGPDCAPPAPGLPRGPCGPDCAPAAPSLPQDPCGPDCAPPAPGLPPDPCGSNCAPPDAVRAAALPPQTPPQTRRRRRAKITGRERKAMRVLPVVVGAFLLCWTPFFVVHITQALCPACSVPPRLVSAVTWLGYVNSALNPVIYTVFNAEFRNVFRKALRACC

[30] = biological target: cAMP and cAMP-inhibited cGMP 3',5'-cyclic phosphodiesterase 10A (Homo sapiens, UniProt Q9Y233); assay: Inhibitory activity against PDE10 by scintillation proximity assay; in short: as §3
[31] = biological target: Dual specificity mitogen-activated protein kinase kinase 1 (Homo sapiens) (UniProt Q02750); assay: Inhibition of MKK1 at 10 uM
[32] = biological target: Sodium-dependent noradrenaline transporter (Homo sapiens) (UniProt P23975); assay: Activity against norepinephrine uptake at 10 uM
Chain of Sodium-dependent noradrenaline transporter (Homo sapiens) (P23975 whole entry): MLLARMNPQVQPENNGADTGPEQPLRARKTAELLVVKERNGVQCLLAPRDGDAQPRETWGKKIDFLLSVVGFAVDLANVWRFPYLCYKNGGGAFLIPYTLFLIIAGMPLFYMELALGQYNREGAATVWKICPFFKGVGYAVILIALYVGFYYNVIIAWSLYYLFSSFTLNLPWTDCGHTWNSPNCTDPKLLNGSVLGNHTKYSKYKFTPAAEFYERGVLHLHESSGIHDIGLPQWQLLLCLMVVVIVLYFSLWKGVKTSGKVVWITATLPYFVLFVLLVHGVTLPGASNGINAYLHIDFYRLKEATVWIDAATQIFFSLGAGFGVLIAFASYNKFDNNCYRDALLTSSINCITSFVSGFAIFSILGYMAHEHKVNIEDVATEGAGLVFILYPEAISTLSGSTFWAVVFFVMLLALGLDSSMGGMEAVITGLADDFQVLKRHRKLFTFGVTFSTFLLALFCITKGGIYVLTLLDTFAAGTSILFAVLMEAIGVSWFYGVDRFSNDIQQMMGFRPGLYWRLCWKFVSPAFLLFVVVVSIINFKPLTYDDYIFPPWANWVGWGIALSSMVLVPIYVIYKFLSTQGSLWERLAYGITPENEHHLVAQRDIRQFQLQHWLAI

[33] = biological target: Delta-type opioid receptor (Homo sapiens) (UniProt P41143); assay: Percentage binding to opioid delta at 10 uM
Chain of Delta-type opioid receptor (Homo sapiens) (P41143 whole entry): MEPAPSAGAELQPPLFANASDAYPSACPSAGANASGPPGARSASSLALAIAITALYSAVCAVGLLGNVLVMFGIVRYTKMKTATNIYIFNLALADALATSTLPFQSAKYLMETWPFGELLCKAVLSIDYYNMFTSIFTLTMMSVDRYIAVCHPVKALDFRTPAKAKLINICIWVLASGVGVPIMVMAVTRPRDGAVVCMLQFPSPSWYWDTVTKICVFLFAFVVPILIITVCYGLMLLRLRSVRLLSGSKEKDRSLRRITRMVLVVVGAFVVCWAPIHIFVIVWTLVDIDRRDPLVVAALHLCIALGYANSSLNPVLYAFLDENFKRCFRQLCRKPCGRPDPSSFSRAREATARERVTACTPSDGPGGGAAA

[34] = biological target: Adenosine receptor A3 (Homo sapiens) (UniProt P0DMS8); assay: Percentage binding to adenosine A3 receptor at 10 uM
[35] = biological target: 5-hydroxytryptamine receptor 1A (Homo sapiens) (UniProt P08908); assay: Percentage binding to serotonin 5HT1A at 10 uM
[36] = biological target: Histamine H3 receptor (Homo sapiens) (UniProt Q9Y5N1); assay: Percentage binding to histamine H3 at 10 uM
Chain of Histamine H3 receptor (Homo sapiens) (Q9Y5N1 whole entry): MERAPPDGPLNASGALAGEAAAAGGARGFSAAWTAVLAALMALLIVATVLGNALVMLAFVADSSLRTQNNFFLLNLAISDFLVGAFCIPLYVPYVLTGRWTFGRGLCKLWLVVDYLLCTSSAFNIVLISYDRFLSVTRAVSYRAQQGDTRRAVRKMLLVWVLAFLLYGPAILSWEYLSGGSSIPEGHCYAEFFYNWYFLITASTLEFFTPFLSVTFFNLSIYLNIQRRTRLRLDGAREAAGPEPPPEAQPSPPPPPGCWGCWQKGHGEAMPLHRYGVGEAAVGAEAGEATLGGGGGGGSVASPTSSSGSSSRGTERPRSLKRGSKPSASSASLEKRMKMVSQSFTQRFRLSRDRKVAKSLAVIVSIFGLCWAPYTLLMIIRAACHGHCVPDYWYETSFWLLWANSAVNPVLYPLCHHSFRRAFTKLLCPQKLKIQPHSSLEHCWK

[37] = biological target: 5-hydroxytryptamine receptor 7 (Homo sapiens) (UniProt P34969); assay: Percentage binding to serotonin 5HT7 at 10 uM
[38] = biological target: 3',5'-cyclic-AMP phosphodiesterase 4D (Homo sapiens, UniProt Q08499); assay: Inhibitory activity against PDE4D by scintillation proximity assay; in short: as §2
[39] = biological target: Thyroid hormone receptor (Homo sapiens) (UniProt P10827+P10828); assay: Percentage binding to thyroid hormone receptor at 10 uM; type: protein-complex assay
[40] = biological target: Polyunsaturated fatty acid 5-lipoxygenase (Homo sapiens) (UniProt P09917); assay: Inhibition of 5LOX at 10 uM
[41] = biological target: Sodium-dependent serotonin transporter (Homo sapiens) (UniProt P31645); assay: Activity against serotonin uptake at 10 uM
[42] = biological target: Melanocortin receptor 4 (Homo sapiens) (UniProt P32245); assay: Percentage binding to MCR4 at 10 uM
[43] = Turbidimetric solubility at pH 7; type: ADME, organism-based, Homo sapiens

## CN1C(=O)C(C(=O)Nc2nncs2)c2cc3occc3cc21 (stereo not drawn)
[1]
  Activity: 8%
[2]
  Activity: 15%
[3]
  inhibition: 16%
[4]
  Activity: 3%
[5]
  IC50: > 16 µM
[6]
  Activity: 0%
[7]
  Activity: 1%
[8]
  Activity: 12%
[9]
  inhibition: 6%
[10]
  Activity: 24%
[11]
  IC50: 0.04 µM
[12]
  Activity: 20%
[13]
  Papp: 3 ×10⁻⁶ cm/s
[14]
  inhibition: 2%
[15]
  IC50: 11.6 µM
[16]
  inhibition: 0%
[17]
  Activity: 4%
[18]
  Activity: 13%
[19]
  inhibition: 5%
[20]
  inhibition: 0%
[21]
  inhibition: 7%
[22]
  Activity: 16%
[23]
  inhibition: 0%
[24]
  IC50: > 16 µM
[25]
  Activity: 0%
[26]
  inhibition: 1%
[27]
  Activity: 0%
[28]
  Papp: 4.6 ×10⁻⁶ cm/s
[29]
  Activity: 0%
[30]
  IC50: > 16 µM
[31]
  inhibition: 0%
[32]
  Activity: 12%
[33]
  Activity: 3%
[34]
  Activity: 35%
[35]
  Activity: 23%
[36]
  Activity: 0%
[37]
  Activity: 0%
[38]
  IC50: > 16 µM
[39]
  Activity: 0%
[40]
  inhibition: 35%
[41]
  Activity: 0%
[42]
  Activity: 12%
[43]
  solubility kinetic: 55 µg/mL (≈ 175 µM)
